# Screens deposited in PubChem by several laboratories.
# Hits are enriched below; roughly 5.7% of the tested compounds scored in any of these assays.
# SKKanGAS inh: S. pyogenes SKKanGAS growth inhibitors in kanamycin, primary screen, streptokinase expression inhibitor project, SKKanGAS strain, BacTiter-Glo luminescence. 6 h. inhibition, % at 7.5 µM. AID 1662, 2009. hit rate 1.3% among 300,000;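 active = mean replicate score, as percent of positive control median, at least 50; inconclusive = mean below 50 but one replicate at or above 50; inactive = mean and every replicate below 50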;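 note: strain carries kanamycin resistance gene driven by streptokinase promoter and grows in 40 µg/ml kanamycin; loss of luminescence reflects streptokinase promoter inhibition or plain growth inhibition; 0% = median of DMSO wells and 100% = positive control at its reference dose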
# T cruzi inh: inhibitors of intracellular T. cruzi growth, primary screen, luminescence, NIH3T3 host cells; T. cruzi beta-gal in NIH3T3, 90 h; inhibition, % (concentration not given with the values); hit rate 1.4% among 300,000; AID 1885, 2009;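 active = mean inhibition across valid replicates above about 55%, limit read from the data; inconclusive = mean below that limit but half or more replicates reach it; inactive = mean below it, under half of replicates reach it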;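 note: signal also drops with host cell toxicity which is not excluded here; 0% = plate median of DMSO wells and 100% = zero luminescence signal; higher percent means less beta-gal luminescence so fewer parasites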
#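 Test system: β-gal T. cruzi (Tulahuen C4) inside NIH/3T3 cells / Quantity: 5,000 cells/well / Measured by: luminescence from GalScreen with 0.05% NP40, read after 60 min / Medium: DMEM plus 2% FBS / Measure: parasite load inhibition, % / Reagent: Tulahuen C4 trypomastigotes, 5000/well / Schedule: co-culture of at least 90 h after 3 h attachment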
# CSC inhib: cancer stem cell viability inhibitors, primary screen, luminescence. cancer stem cell-like cells viability. inhibition, % at 7.5 µM. hit rate 1.1% among 300,000. AID 2717, 2010; in the data active = inhibition above about 75%; inconclusive = no clear call, values can overlap the other calls; tested in HMLE shEcad cells
# Mdm2-MdmX inh: inhibitors of human Mdm2-MdmX association, primary screen, cell-based, luminescence, split luciferase, SaOS-2, uHTS; hit rate 3% among 330,000; Protein Mdm4 (Homo sapiens) + E3 ubiquitin-protein ligase Mdm2 (Homo sapiens), …; AID 485346, 2010; inhibition, % at 8 µM; SaOS-2 split-luciferase Mdm2/MdmX complementation;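 active = inhibition of at least 50% at 8 µM in the primary screen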
# Target sequence (O15151 whole entry, looked up): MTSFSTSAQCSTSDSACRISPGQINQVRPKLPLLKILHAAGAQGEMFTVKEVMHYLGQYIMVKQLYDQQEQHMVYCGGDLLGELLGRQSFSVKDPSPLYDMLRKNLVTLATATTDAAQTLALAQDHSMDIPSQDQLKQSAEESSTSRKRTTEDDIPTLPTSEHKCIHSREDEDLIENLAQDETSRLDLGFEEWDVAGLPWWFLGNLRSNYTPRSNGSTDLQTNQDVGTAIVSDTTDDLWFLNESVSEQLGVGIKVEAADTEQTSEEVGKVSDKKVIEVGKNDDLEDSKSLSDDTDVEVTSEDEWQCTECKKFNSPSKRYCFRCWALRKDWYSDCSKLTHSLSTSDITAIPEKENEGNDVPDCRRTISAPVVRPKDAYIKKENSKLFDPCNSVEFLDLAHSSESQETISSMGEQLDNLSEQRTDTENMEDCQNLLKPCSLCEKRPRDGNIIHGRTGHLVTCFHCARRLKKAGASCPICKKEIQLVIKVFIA
# Target sequence (Q00987 whole entry, looked up): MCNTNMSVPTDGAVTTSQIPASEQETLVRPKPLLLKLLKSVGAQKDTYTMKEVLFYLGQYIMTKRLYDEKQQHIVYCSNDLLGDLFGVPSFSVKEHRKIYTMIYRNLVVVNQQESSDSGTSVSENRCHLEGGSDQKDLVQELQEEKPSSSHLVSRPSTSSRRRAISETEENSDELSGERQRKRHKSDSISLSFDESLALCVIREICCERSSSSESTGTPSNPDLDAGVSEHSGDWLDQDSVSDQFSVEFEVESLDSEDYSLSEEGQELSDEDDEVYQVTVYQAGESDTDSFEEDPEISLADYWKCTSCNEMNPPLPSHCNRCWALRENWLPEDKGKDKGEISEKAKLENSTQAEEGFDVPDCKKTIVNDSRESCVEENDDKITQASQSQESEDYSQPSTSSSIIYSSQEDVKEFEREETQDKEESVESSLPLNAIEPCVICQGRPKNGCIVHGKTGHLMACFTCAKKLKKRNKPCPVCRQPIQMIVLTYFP
# Calb FLC: C. albicans growth inhibition with fluconazole, primary screen, CaCi-2 strain, Alamar Blue fluorescence; C. albicans CaCi-2 (fluconazole-resistant clinical isolate) + fluconazole, 48 h; growth inhibition, % (concentration not given with the values); hit rate 0.57% among 300,000; AID 1979, 2009;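 active = growth inhibition above about 58% in most replicates, limit read from the data, passing the limit was not always enough; inconclusive = exactly half the replicates above a set limit; inactive = most replicates below a set limit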;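 note: all wells also contain fluconazole at 8 µg/ml as a sub-toxic cotreatment; 0% = median of DMSO wells and 100% = median of geldanamycin control wells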
# Beta cell apopt: inhibitors of cytokine-induced beta cell apoptosis, primary screen, luminescence. INS-1E cytokine-induced death, ATP luminescence, 48 h; percent of positive-control rescue, neutral wells zero. protection from apoptosis, % (test concentration not listed). hit rate 0.8% among 300,000. AID 435005, 2010;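 active = Every replicate reaches about 75%, or at least half do and their mean reaches it too, limit read from the data; inconclusive = At least half of replicates reach the limit but their mean does not; inactive = Under half of replicates reach the limit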;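 note: 0% = cytokine-treated negative control wells and 100% = positive control rescue; higher means more ATP so stronger rescue from cytokine killing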
# Mdm2-MdmX conf: Mdm2-MdmX complex disruptors, retested hits, confirmation, luminescence, single concentration. inhibition, % at 8 µM. Mdm2-MdmX binding, luminescent assay. hit rate 55% among 10,000. shares compounds with Mdm2-MdmX inh. AID 489028, 2010; in the data active = inhibition above about 40%
# FLuc counter: full-length luciferase signal inhibition, confirmation, counter-screen for Mdm2/MdmX interaction inhibitor project, cell-based, single concentration, SaOS-2 | SaOS-2 full-length luciferase counterscreen, luminescence | inhibition, % at 8 µM | hit rate 77% among 6,200 | shares compounds with Mdm2-MdmX inh;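 active = mean inhibition at 8 µM reaching about 37%, which flags the compound as non-specific, limit read from the data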;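 note: p53-null SaOS-2 cells with luciferase driven by a doxycycline-inducible promoter; compound on cells about two nights before reading with doxycycline added after day one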
# Numbers without * were called inactive; ? = inconclusive; / = not tested or not shown.
SMILES,SKKanGAS inh,T cruzi inh,CSC inhib,Mdm2-MdmX inh,Calb FLC,Beta cell apopt,Mdm2-MdmX conf,FLuc counter
CC(=O)Nc1ccc(Nc2cc(N3CCOCC3)c3nonc3c2[N+](=O)[O-])cc1,-6,-8,9,30,?,1,/,/
COc1ccc(Oc2ccc(/C=C/C(=O)c3cccc(OC)c3)cc2[N+](=O)[O-])cc1,-23,-7,/,97*,17,-7,19,26
O=C(N/N=C/c1cccc([N+](=O)[O-])c1)c1cccc(Br)c1,3,-8,16,-9,6,8,/,/
CC(=O)c1ccc(N2CCN(C(=O)/C=C/c3ccc4ccccc4n3)CC2)cc1,10,28,27,69*,38,-3,52*,66*
COc1ccc(C2c3ccc4ccccc4c3Oc3ncn(CCCN(C)C)c(=N)c32)cc1 (stereo not drawn),4,42,105*,100*,23,112*,100*,51*
O=c1c(Cl)c(Cl)cnn1Cc1ccc(F)cc1,2,-18,-23,93*,4,112*,35,/
Cn1cc(C(c2ccccc2OCC(=O)O)c2cn(C)c3ccccc23)c2ccccc21,9,-13,21,6,68,2,/,/
COc1ccc(C2NC(=S)N(c3ccccc3)C(C)=C2C(=O)Nc2ccccc2)cc1 (stereo not drawn),4,2,1,20,-5,-9,/,/
O=C(NCc1cccnc1)Nc1ccc(Br)cc1,3,15,1,2,1,-6,/,/
O=c1cc(CSc2ccc(Cl)cc2)nc(-c2ccccn2)[nH]1,97*,59*,94*,89*,112*,80*,78*,31
COc1ccc([C@H]2/C=C\CN(Cc3ccc(N(C)C)cc3)[C@@H](C)C(=O)N2Cc2ccc(F)cc2)cc1,1,24,16,17,-15,4,/,/
COc1ccc(/C=C/C(=O)OCC(=O)Nc2cc3oc4ccccc4c3cc2OC)cc1,-7,7,-5,82*,-4,1,-17,/
Cc1cc2nc(NCCCO)n(CC(=O)c3cc(C(C)(C)C)c(O)c(C(C)(C)C)c3)c2cc1C,/,/,75*,98*,/,98*,64*,41*
COc1ccccc1N(CC(=O)NCCSc1ccccn1)S(=O)(=O)c1ccccc1,-5,0,-11,-9,0,-1,/,/
COc1ccc(CN2C(=NC(=O)c3ccccc3)SC3CS(=O)(=O)CC32)cc1 (stereo not drawn),-4,25,-11,50*,0,2,5,/
COc1ccccc1CN1CC(C(=O)NCc2cc(C(C)C)no2)CCC1=O (stereo not drawn),-7,-8,-14,-7,12,1,/,/
C=CCc1cccc([C@@H]2[C@@H](C)CC[C@H]3C(=O)N4[C@@H](c5cc(OC)c(OC)c(OC)c5)c5[nH]c6ccccc6c5C[C@H]4C(=O)N23)c1,26,47,17,71*,16,3,63*,60*
CCCS(=O)(=O)c1cnc(C2COc3ccccc3O2)nc1N (stereo not drawn),18,-2,?,82*,13,12,85*,48*
COc1ccc(S(=O)(=O)N2c3ccc(F)cc3CCC2C)cc1 (stereo not drawn),9,-3,63,59*,-9,/,63*,97*
COc1ccccc1-c1c(C#N)c(N)nc2c1CCc1ccccc1-2,-4,44,/,70*,19,/,70*,53*
Cc1ccc(C)c(-c2nnc(NC(=O)Cc3ccc(F)cc3)o2)c1,17,-29,42,52*,0,-2,22,/
COc1ccc(C2CC(c3ccccc3)=NN2C(=O)COC(=O)c2cccc(O)c2)cc1 (stereo not drawn),/,/,-2,55*,/,0,-7,/
O=C1C(=O)c2ccc(-c3ccccc3)cc2-c2ccccc21,101*,?,131*,84*,34,98*,100*,52*
O=C(Nc1ccc(Br)c(C(F)(F)F)c1)c1ccccc1,21,4,24,-11,-6,11,/,/
CC(C)(C)c1ccc(C2CC2C(=O)N/N=C\c2ccc[nH]2)cc1 (stereo not drawn),13,60*,0,84*,21,109*,73*,31
SMILES,SKKanGAS inh,T cruzi inh,CSC inhib,Mdm2-MdmX inh,Calb FLC,Beta cell apopt,Mdm2-MdmX conf,FLuc counter
CC(C)NC(=O)N(C)C[C@H]1Oc2ccc(NC(=O)Nc3ccc(C(F)(F)F)cc3)cc2C(=O)N([C@H](C)CO)C[C@@H]1C,/,/,15,7,/,2,/,/
CCc1cc2cc3c(cc2nc1SCC(=O)Nc1cc(C)on1)OCO3,1,-65,-10,81*,-1,23,8,/
COc1ccc(-c2cc3c(=O)n(CC(=O)Nc4ccc(Cl)cc4)nc(C)n3n2)cc1,-1,-8,-7,67*,16,6,43*,67*
Cc1cccc(N2CCN(C(=O)c3ccc(Cl)c(S(=O)(=O)NCc4ccco4)c3)CC2)c1C,14,25,51,70*,22,4,74*,42*
COCCN1CCN(C(=O)C2CCC(=O)N(Cc3ccccc3OC)C2)CC1 (stereo not drawn),-5,-14,-11,6,0,3,/,/
CSc1ccc(/C=C(\C(=O)O)c2ccc(S(=O)(=O)N3CCCC3)s2)cc1,/,/,-9,-11,/,-10,/,/
CC(C)(C)Nc1nc(N2CCCC2)nc(N2CCCC2)n1,-9,47,21,55*,1,38,37,/
COc1ccc(CN(C)C(=O)c2cc(-c3ccc(OC)c(OC)c3)nc3ccccc23)c(OC)c1,9,16,20,57*,1,-3,46*,101*
Cc1cccc(/C(N)=N/OC(=O)c2ccncc2)c1,-1,-5,7,-105,-18,0,/,/
Cc1ccc(C)c(Cn2ncc3ccccc32)c1,6,-8,-19,-20,-5,-2,/,/
O=c1c(Cl)c(N2CCCCC2)cnn1-c1nc2ccccc2[nH]1,27,5,12,52*,8,42,56*,63*
CC(=O)c1cccc(NC(=O)C(CC(C)C)NC(=O)C2CCCCC2)c1 (stereo not drawn),-8,9,6,25,-6,-5,/,/
O=c1c2ccccc2nnn1CSc1nnc(-c2cccs2)n1Cc1ccccc1,-1,3,27,61*,11,2,49*,72*
O[C@@H]1[C@@H](O)C=C2CCN3Cc4cc5c(cc4[C@H]1C23)OCO5 (stereo partly drawn),/,/,6,84*,/,36,76*,101*
COc1ccc(C(CCNCc2ccc(N(C)C)cc2)c2ccccc2OC)cc1 (stereo not drawn),-10,46,2,54*,-9,30,29,/
CCC(=O)Nc1nnc(-c2ccccn2)o1,-1,2,-15,8,-3,-4,/,/
